A selection: hits, their analogues and other compounds. The true share with any hit is near 3%.
M4 antag: human M4 muscarinic receptor antagonists, primary screen, CHO cells, Fluo-8 calcium fluorescence. Muscarinic acetylcholine receptor M4 (Homo sapiens), P08173. CHO-hM4 cells, ACh EC80. inhibition, % at 3 µM. actives 0.73% (n = 360,000);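 active = inhibition above its plate's cutoff, the mean inhibition of sample wells plus 3 SD, cut at about 27% in these data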;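 note: 0% = acetylcholine EC80 with DMSO and 100% = DMSO without agonist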
M4 ag: human M4 muscarinic receptor agonists, primary screen, CHO-K1 cells, Fluo-8 calcium fluorescence | Muscarinic acetylcholine receptor M4 (Homo sapiens), P08173 | actives 0.14% (n = 360,000) | CHO-K1 hM4/Gqi5; vehicle 0%, full acetylcholine response 100% | AID 624127, 2012 | activation, % at 3 µM;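 active = activation above the run mean over all test wells plus 3 SD, cut at about 32% in these data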;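 note: peak over basal fluorescence ratio per well then scaled between controls; 0% = DMSO wells and 100% = acetylcholine at EC100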
TAAR1 ag: human TAAR1 agonists, primary screen, Fluo-8 calcium fluorescence, CHO RD-HGA16 cells | actives 0.99% (n = 360,000) | vehicle wells 0%, saturating PEA agonist 100% | AID 624467, 2012 | activation, % at 3 µM;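 active = activation above the mean activation of all test compounds in the run plus 3 SD, cut at about 38% in these data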
Target sequence (Q96RJ0 whole entry, looked up): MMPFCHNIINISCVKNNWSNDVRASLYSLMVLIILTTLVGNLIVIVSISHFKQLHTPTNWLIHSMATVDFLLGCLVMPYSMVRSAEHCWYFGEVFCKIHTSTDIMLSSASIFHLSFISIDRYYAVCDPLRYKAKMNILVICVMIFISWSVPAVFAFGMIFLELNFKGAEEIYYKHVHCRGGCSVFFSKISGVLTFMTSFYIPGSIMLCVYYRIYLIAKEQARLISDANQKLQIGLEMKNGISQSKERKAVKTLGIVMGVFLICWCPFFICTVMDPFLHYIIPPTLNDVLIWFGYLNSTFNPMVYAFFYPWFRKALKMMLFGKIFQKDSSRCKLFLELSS
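Test system: RD-HGA16 (CHO) cells co-expressing Gα16 and hTAAR1 / Benchmarks: DMSO vehicle as 0%, PEA at EC100 as 100% / Repeats: no replicates (n 1) / Measure: % activation from peak over basal fluorescence ratio, DMSO-to-PEA scaled / Timing: 17-24 h plating, Fluo-8 75 min 37 °C, 30 min RT / Technique: kinetic Fluo-8 calcium fluorescence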
CHRM4 PAM: human M4 muscarinic receptor positive allosteric modulators, primary screen, CHO-K1 cells, Fluo-8 calcium fluorescence | actives 0.4% (n = 360,000) | AID 624126, 2012 | CHO-K1 hM4/Gqi5, ACh EC20; 0% = ACh EC20, 100% = maximal ACh | activation, % at 3 µM | Muscarinic acetylcholine receptor M4 (Homo sapiens), P08173;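 active = activation above its plate's cutoff, the mean activation of sample wells plus 3 SD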
TAAR1 antagonist: human TAAR1 antagonists, primary screen, Fluo-8 calcium fluorescence, CHO RD-HGA16 cells | Trace amine-associated receptor 1 (Homo sapiens), Q96RJ0 | antagonist | inhibition, % at 3 µM | actives 1.5% (n = 360,000);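 active = inhibition above a per-plate cutoff, the mean inhibition of test compounds on that plate plus 3 SD, cut at about 49% in these data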;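 note: 0% = DMSO plus EC80 beta-PEA response and 100% = DMSO alone without agonist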
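Test system: CHO RD-HGA16 cells bearing hTAAR1 | Reagent: β-PEA, EC80 | Compound dosing: 3 µM, single point | Schedule: Dye loading 75 min at 37 °C, then 30 min room temperature | Signal: Calcium fluorescence with Fluo-8 | Evaluation: Percent inhibition of PEA-evoked calcium signal, max/basal emission ratio | Control set: DMSO-only wells and EC80 β-PEA-stimulated wells | Repeats: Singlicate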
Active calls of the source: *; ! = repeats disagree.

Screening C=CCN1C[C@H](C)N(C(c2ccc(C(=O)N(CC)CC)cc2)c2cccc(OC)c2)CC1C (stereo not given in full) returned TAAR1 ag 3 and TAAR1 antagonist -14.
C=CCn1c(O)c(C(C)=NCCc2ccccc2)c(=O)[nH]c1=O was read as M4 antag 4, M4 ag 1, TAAR1 ag 40*, CHRM4 PAM -5 and TAAR1 antagonist 13.
For CN1[C@@H]2CC[C@H]1CC(OC1c3ccccc3CCc3ccccc31)C2 (stereo not given in full) the results were M4 antag 100*, M4 ag 6, TAAR1 ag 33, CHRM4 PAM -19 and TAAR1 antagonist -21.
O=[N+]([O-])c1ccc(N2CCCCCC2)c2ncccc12 was read as M4 antag 1, M4 ag -2, TAAR1 ag 3, CHRM4 PAM -4 and TAAR1 antagonist -8.
CCCC(CCC)C(=O)OC[N+](C)(C)CCOC(=O)C(O)(c1ccccc1)C1CCCC1 (stereo not given) was read as M4 antag 97*, M4 ag 1, TAAR1 ag 1, CHRM4 PAM -20 and TAAR1 antagonist 24.
Screening Cc1ccccc1C(O)(Cc1ccccc1)C1CN2CCC1CC2 (stereo not given) returned M4 antag 76*, M4 ag 4, TAAR1 ag 9, CHRM4 PAM -15 and TAAR1 antagonist 2.
Screening CC(C)(C)C(=O)OC[N+](C)(C)CCOC(=O)C(O)(c1ccccc1)C1CCCC1 (stereo not given) returned M4 antag 99*, M4 ag 0, TAAR1 ag 0, CHRM4 PAM -24 and TAAR1 antagonist -2.
`Fc1ccc(C(OCCN2CCCC2)c2ccc(Br)cc2)cc1` (stereo not given) gave M4 antag 16, M4 ag 9, TAAR1 ag 32, CHRM4 PAM -34 and TAAR1 antagonist -17.
`O=C(CCC(=O)N1C[C@H]2C[C@@H](C1)c1cccc(=O)n1C2)NCc1cccc(C(F)(F)F)c1` gave M4 antag 99*, M4 ag -1, TAAR1 ag 0, CHRM4 PAM -17 and TAAR1 antagonist -26.
O=C1NCN(c2ccccc2)C12CCN(C(c1nnnn1C1CCCCC1)C1CC1)CC2 (stereo not given) was read as M4 antag -2, M4 ag 7, TAAR1 ag 8, CHRM4 PAM -1 and TAAR1 antagonist -18.
Screening COC(=O)C1=C(C(=O)OC)C2OC1c1cc3ccccc3cc12 returned M4 antag 96*, M4 ag 14, TAAR1 ag 20, CHRM4 PAM -10 and TAAR1 antagonist 58*.
c1ccc(CCCN2CCN(CCOC(c3ccccc3)c3ccccc3)CC2)cc1 was read as M4 antag 47*, M4 ag 7, TAAR1 ag 10, CHRM4 PAM -18 and TAAR1 antagonist -3.
c1coc(CN2Cc3ccccc3-n3nncc3C2)c1 was read as M4 antag -2, M4 ag 2, TAAR1 ag 1, CHRM4 PAM 11 and TAAR1 antagonist -14.
Screening CC(Cc1ccccc1Sc1ccccc1O)N(C)C (stereo not given) returned M4 antag 82*, M4 ag 9, TAAR1 ag 10, CHRM4 PAM -25 and TAAR1 antagonist 4.
`N#Cc1ccc2nc(-c3ccc(CN4CCC(n5nnc6ccccc65)CC4)cc3)c(-c3ccccc3)nc2c1` gave TAAR1 ag -1 and TAAR1 antagonist 46.
Screening O=P(Oc1ccccc1)(Oc1ccccc1)C(O)c1ccccc1 (stereo not given) returned M4 antag 6, M4 ag 3, TAAR1 ag 11, CHRM4 PAM -2 and TAAR1 antagonist 0.
`CN(C)[C@@H]1C(=O)C(C(N)=O)=C(O)[C@@]2(O)C(=O)C3=C(O)c4c(O)cccc4[C@@](C)(O)C3[C@H](O)C12` (stereo not given in full) gave M4 antag 49*!, M4 ag 5, TAAR1 ag 1, CHRM4 PAM -18 and TAAR1 antagonist -11.
`COc1cc(OC)c(OC)cc1CNCCc1ccc(F)cc1` gave M4 antag 3, M4 ag 2, TAAR1 ag 5, CHRM4 PAM 3 and TAAR1 antagonist -25.
Screening O=C(NC1CN2CCC1CC2)c1ccc(Cl)cc1 (stereo not given) returned TAAR1 ag 2 and TAAR1 antagonist -6.
Cc1cccc(-n2c(O)c(/C=C/C=Nc3ccccc3)c(=O)[nH]c2=O)c1 was read as M4 antag -4, M4 ag 7, TAAR1 ag 21, CHRM4 PAM -2 and TAAR1 antagonist 29.
Screening Fc1ccc(C(OCCN2CCN(CCCc3ccccc3)CC2)c2ccc(F)cc2)cc1 returned M4 antag 20, M4 ag 5, TAAR1 ag 6, CHRM4 PAM -15 and TAAR1 antagonist 16.
CC(Cc1ccccc1)NC(=O)NC(C)Cc1ccccc1 (stereo not given) was read as M4 antag -4, M4 ag 0, TAAR1 ag 8, CHRM4 PAM -1 and TAAR1 antagonist 17.
For Cc1ccc(-c2cc(-c3ccccc3)cc(-c3ccccc3)[n+]2-c2ccccc2)cc1 the results were M4 antag 79*, M4 ag 21, TAAR1 ag 34, CHRM4 PAM -22 and TAAR1 antagonist 104*.
`CCOC(=O)[C@]12Cc3cc(OC)ccc3[C@H]1N(C1CCCCC1)C(=O)c1ccccc12` gave M4 antag 20, M4 ag -2, TAAR1 ag 5, CHRM4 PAM -2 and TAAR1 antagonist -13.
Screening C[C@H]1CNCCN1c1ccc(N2CC[C@H](O)C2)c(C#N)c1 returned TAAR1 ag 1 and TAAR1 antagonist -18.
Cn1c(O)c(/C=C/C=Nc2ccccc2)c(=O)n(C)c1=S was read as M4 antag -3, M4 ag 6, TAAR1 ag 41*, CHRM4 PAM -5 and TAAR1 antagonist 34.
`COC(=O)C1=C(c2ccc3ccccc3c2)C[C@@H]2CC[C@H]1N2C` gave M4 antag 2, M4 ag 2, TAAR1 ag 18, CHRM4 PAM 2 and TAAR1 antagonist -1.
CC(C)c1ccc(C2NCc3ccccc3-n3cccc32)cc1 (stereo not given) was read as M4 antag 14, M4 ag 16, TAAR1 ag 29, CHRM4 PAM -16 and TAAR1 antagonist 63*.
For CCOC(=O)CNC(=O)CSP(=S)(OCC)OCC the results were M4 antag -1, M4 ag 1, TAAR1 ag 9, CHRM4 PAM 33* and TAAR1 antagonist -8.

High-throughput results from PubChem BioAssay.
